From ChEMBL document CHEMBL3044699, “Synthesis and herbicidal activity of N-oxide derivatives” (2000)
Calls of active or inactive are those of the source. The calls are words filed in the database; no cut-off is given here.

Experiments:
Triticum aestivum [1] = assay: Pre-emergence herbicidal activity against Triticum aestivum (wheat) assessed as reduction in length of the first leaf at 50 mol/ha relative to untreated control; assay type: functional; parameters: scale not given: the % may be the effect or the level left
Summary of the method: (§1)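 Wheat was grown in sterilized sand flats at near-neutral pH and treated pre-emergence at 6.4–19.6 kg/ha in acetone-, DMSO- or Tween 80-containing vehicles. Length of first leaf, aerial weight and radicular weight were compared with untreated control and scored 4 (100–80% reduction), 3 (79–50%), 2 (49–20%), 1 (19–1%) or 0 (increase). Atrazine 2.5 kg/ha was the positive control. Duplicate runs; ANOVA.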

Triticum aestivum [2] = assay: Pre-emergence herbicidal activity against Triticum aestivum (wheat) assessed as reduction in aerial weight at 50 mol/ha relative to untreated control; assay type: functional; parameters: scale not given: the % may be the effect or the level left; summary of the method: as §1
Triticum aestivum [3] = assay: Pre-emergence herbicidal activity against Triticum aestivum (wheat) assessed as reduction in radicular weight at 50 mol/ha relative to untreated control; assay type: functional; parameters: scale not given: the % may be the effect or the level left; summary of the method: as §1
Triticum aestivum [4] = assay: Pre-emergence herbicidal activity against Triticum aestivum (wheat) assessed as germination seeds level at 50 mol/ha relative to untreated control; assay type: functional
Summary of the method: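 Pre-emergence greenhouse assay on T. aestivum sown in sterilized sand in celled flats, with the medium near neutral pH. Compound was applied in acetone/H₂O, DMSO/H₂O, acetone/DMSO or acetone/DMSO/H₂O/Tween 80 at 6.4–19.6 kg/ha. Percentage of germinated seeds was calculated against untreated control. Atrazine (2.5 kg/ha, 12 mol/ha) was the positive control. Run in duplicate; ANOVA.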

Triticum aestivum [5] = assay: Post-emergence herbicidal activity against Triticum aestivum (wheat) at 50 mol/ha measured 10 days post compound application; assay type: functional, organism-based
Summary of the method: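 Post-emergence greenhouse test on T. aestivum, set up identically to the pre-emergence test: sterilized sand flats at near-neutral pH, application at 6.4–19.6 kg/ha in acetone/DMSO/water-based vehicles, and reduction of plant parameters versus untreated control scored on a 0–4 scale. Atrazine 2.5 kg/ha was the positive control. Duplicate; ANOVA.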

Triticum aestivum [6] = assay: Stimulation of plant growth parameters in Triticum aestivum (wheat) assessed as increase in length of the first leaf at 50 mol/ha; assay type: functional, organism-based
Summary of the method: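 Pre-emergence greenhouse whole-plant test on T. aestivum L. Seeds were grown in sterilized sand in celled flats, with the medium near neutral pH. Compound was applied in acetone/H₂O, DMSO/H₂O, acetone/DMSO or acetone/DMSO/H₂O/Tween 80 vehicle, at 6.4–19.6 kg/ha by weight. Length of first leaf was compared with untreated control, with a score of 0 marking an increase. Atrazine at 2.5 kg/ha was the positive control. Run in duplicate and analysed by ANOVA.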

Triticum aestivum [7] = assay: Stimulation of plant growth parameters in Triticum aestivum (wheat) assessed as increase in aerial weight at 50 mol/ha; assay type: functional, organism-based; summary of the method: as §1
Triticum aestivum [8] = assay: Stimulation of plant growth parameters in Triticum aestivum (wheat) assessed as increase in radicular weight at 50 mol/ha; assay type: functional, organism-based; summary of the method: as §1

| Structure (SMILES) | Activity (Triticum aestivum [1]) | Activity (Triticum aestivum [2]) | Activity (Triticum aestivum [3]) | Activity (Triticum aestivum [4]) | Activity (Triticum aestivum [5]) | Activity (Triticum aestivum [6]) | Activity (Triticum aestivum [7]) | Activity (Triticum aestivum [8]) |
| --- | --- | --- | --- | --- | --- | --- | --- | --- |
| [O-][n+]1onc(-c2ccccc2)c1CNc1ccc(Cl)cc1 | 1% | 1% | 1% | 100% |  |  |  |  |
| [O-][n+]1onc(-c2ccccc2)c1CCl | 1% | 1% | 1% | 100% | inactive |  |  |  |
| O=C1c2ccccc2C(=O)N1Cc1c(-c2ccccc2)no[n+]1[O-] |  |  | 1% | 100% |  | Active | Active |  |
| O=C(Nc1ccc(Cl)cc1)c1ccc2c(c1)no[n+]2[O-] | 3% | 3% | 4% | 96% |  |  |  |  |
| O=Cc1ccc2no[n+]([O-])c2c1 [6-FORMYLBENZO[C][1,2,5]OXADIAZOLE1-OXIDE] | 2% | 1% |  | 100% |  |  |  | Active |
| [O-][n+]1onc(-c2ccccc2)c1CN1CCN(c2ncccn2)CC1 | inactive | inactive | inactive | 100% | inactive |  |  |  |
| COC(=O)N/N=C/c1ccc2c(c1)[n+]([O-])c(C)c(C)[n+]2[O-] |  |  |  | 100% |  | Active | Active | Active |
| COC(=O)N/N=C/c1no[n+]([O-])c1C | 3% | 3% |  | 15% |  |  |  | Active |
| Cc1c(/C=N/NC(N)=O)no[n+]1[O-] |  | 4% | 3% | 89% |  |  |  |  |
| CCCCCCNC(=O)N/N=C/c1no[n+]([O-])c1C | 3% | 4% | 3% | 95% |  |  |  |  |
| O=C(NCCc1ccccc1)N/N=C/c1ccc2c(c1)no[n+]2[O-] | 2% | 2% | 2% | 100% |  |  |  |  |
| COC(=O)N/N=C/c1c(-c2ccccc2)no[n+]1[O-] | 2% |  | 2% | 100% |  |  | Active |  |
| Cc1ccc2no[n+]([O-])c2c1 [6-METHYLBENZO[C][1,2,5]OXADIAZOLE1-OXIDE] | 3% | 3% | 3% | 100% |  |  |  |  |
| COC(=O)N/N=C/c1ccc2c(c1)no[n+]2[O-] | 1% | 1% | 3% | 75% |  |  |  |  |
| [O-][n+]1onc2ccccc21 [BENZO[C][1,2,5]OXADIAZOLE 1-OXIDE] | inactive | inactive | inactive | 100% | inactive |  |  |  |
| Cc1c(/C=N/NC(N)=S)no[n+]1[O-] |  | 4% | 4% | 92% |  |  |  |  |
| COC(=O)N/N=C/c1ccc2nonc2c1 |  |  |  | 100% |  | Active | Active | Active |
| COc1ccc(NCc2c(-c3ccccc3)no[n+]2[O-])cc1 | 1% | 1% | 1% | 100% |  |  |  |  |
| Cc1c(C=O)no[n+]1[O-] | 1% |  | 1% | 100% |  |  | Active |  |
| COCCNC(=O)c1ccc2c(c1)no[n+]2[O-] | 2% | 1% | 1% | 100% |  |  |  |  |
| NC(=S)N/N=C/c1c(-c2ccccc2)no[n+]1[O-] | 2% |  | 3% | 100% |  |  | Active |  |
| CCCCNC(=O)c1ccc2c(c1)no[n+]2[O-] | 3% | 3% | 3% | 46% |  |  |  |  |
| Cc1c(C)[n+]([O-])c2cc(/C=N/NC(=O)NCCc3ccccc3)ccc2[n+]1[O-] |  |  | 1% | 100% |  | Active | Active |  |
| O=Cc1c(-c2ccccc2)no[n+]1[O-] | 1% |  | 1% | 100% |  |  | Active |  |
| O=C(c1ccc2c(c1)no[n+]2[O-])N1CCOCC1 | 3% | 3% | 3% | 100% |  |  |  |  |
| O=C(O)c1ccc2no[n+]([O-])c2c1 | 1% | 1% | 1% | 100% | inactive |  |  |  |
| [O-][n+]1onc(-c2ccccc2)c1CNc1ccc(Br)cc1 | 2% | 1% | 1% | 100% |  |  |  |  |
